Among the data in ChEMBL document CHEMBL5331118, “Allosteric Inhibitors of Macrophage Migration Inhibitory Factor (MIF) Interfere with Apoptosis-Inducing Factor (AIF) Co-Localization to Prevent Parthanatos” (J Med Chem, 2023) are Activity and inhibition values, retold here.

The target in series [1] is T1, Macrophage migration inhibitory factor (Homo sapiens) (UniProt P14174).
T1 sequence (whole entry): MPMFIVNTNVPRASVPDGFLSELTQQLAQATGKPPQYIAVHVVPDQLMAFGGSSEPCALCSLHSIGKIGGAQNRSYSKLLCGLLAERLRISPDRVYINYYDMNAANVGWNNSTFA
Put plainly: Inhibition of recombinant C-terminal His-tagged human MIF tautomerase activity expressed in Escherichia coli BL21 assessed as residual activity at 10 uM using PP as substrate preincubated for 10 mins and followed by substrate addition and measured for 3 mins by microplate reader analysis relative to control. The following applies: time 13.0 min.

Series [2] deals with T1, Macrophage migration inhibitory factor (Homo sapiens). The series can be described thus: Reversible inhibition of recombinant human MIF tautomerase activity expressed in Escherichia coli BL21 assessed as recovery of enzyme activity at 25 uM using PP as substrate preincubated for 10 mins followed by substrate addition and measured after 20 mins by jump dilution method. To be noted: time 30.0 min.

The subject of series [3] is HeLa. The series can be described thus: Protection against MNNG-induced parthanatos in human HeLa cells assessed as cell viability preincubated for 3 hrs prior to MNNG addition and measured for 15 mins followed by fresh media replacement for 24 hrs by Hoechst 33342 and propidium iodide staining based flow cytometry analysis. The format is functional. To be noted: time 1635.0 min. The method in brief: (§1)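 HeLa cells in DMEM/10% FBS, 5×10^5 per well, were pretreated 3 h with 100 μM inhibitor, then given 50 μM MNNG for 15 min. Medium was replaced and cells were cultured 24 h. Trypsinized cells were stained with 7 μM Hoechst 33342 and 2 μM PI and analysed by flow cytometry. Hoechst-only cells were counted as live, Hoechst+PI cells as dead.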
On the technique in general: In flow cytometry, cells or beads pass a laser one at a time.

For series [4], the system named is HeLa. Put plainly: Protection against MNNG-induced parthanatos in human HeLa cells assessed as cell viability preincubated for 3 hrs prior to MNNG addition and measured for 15 mins followed by fresh media replacement for 24 hrs by Hoechst 33342 and propidium iodide staining based flow cytometry analysis (reference value: 20 %). The format is functional. The following applies: time 1635 min; 27.25 h. In short, it runs like this:
as §1

In series [5] the test system is HeLa. Put plainly: Protection against MNNG-induced parthanatos in human HeLa cells assessed as restoration of original phenotype at 3.7 to 100 uM. The following applies: dose 3.7-100 µM, TDE = time-dependent effect. The format is functional, cell-based.
Series [6] deals with HeLa. The series can be described thus: Protection against MNNG-induced parthanatos in human HeLa cells assessed as restoration of original phenotype after 0.5 to 3 hrs. The format is functional, cell-based. The following applies: time 0.5-3 hrs.
In series [7] the test system is HeLa. The series can be described thus: Inhibition of MNNG-induced DNA damage in human HeLa cells preincubated for 2 hrs followed by MNNG addition and measured after 2 hrs by comet assay. In kind it is functional, cell-based. The following applies: time 4.0 hrs. In short, it runs like this: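 Alkaline comet assay. HeLa cells were given 50 μM inhibitor or none for 2 h, then 10 μM MNNG for 2 h. Cells were embedded in 1% low-melt agarose and lysed overnight at 4 °C in alkaline lysis solution (pH > 13). Electrophoresis ran at pH > 12, 0.6 V/cm, 25 min. Slides were stained with 2.5 μg/mL PI, imaged by fluorescence microscopy and quantified by image analysis.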

The test system of series [8] is HeLa. Put plainly: Induction of DNA damage in human HeLa cells by comet assay. In kind it is toxicity, cell-based.
In series [9] the test system is HeLa. The series can be described thus: Inhibition of MNNG-induced DNA damage in human HeLa cells preincubated for 2 hrs followed by MNNG addition by gel electrophoresis assay. The format is functional, cell-based. The following applies: dose 50.0 µM, TDE = time-dependent effect.
The test system of series [10] is HeLa. The series can be described thus: Inhibition of MNNG-induced DNA damage in human HeLa cells preincubated for 2 hrs followed by MNNG addition and measured after 2 hrs by gel electrophoresis assay. The following applies: dose 1.2-100 µM, time 4.0 hrs. In kind it is functional, cell-based.
For series [11], the system named is HeLa. The series can be described thus: Inhibition of MIF nuclear translocation in human HeLa cells at 100 uM preincubated for 3 hrs followed by MNNG stimulation for 15 mins by immunofluorescence staining based confocal microscopic analysis. The following applies: time 195.0 min. The format is functional, cell-based. In short, it runs like this: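 HeLa cells on coverslips got ±100 μM inhibitor for 3 h, then MNNG (50 μM, 15 min), and were incubated overnight. They were methanol-fixed and blocked with 2% BSA. MIF was stained with a rabbit polyclonal and Alexa488 secondary, AIF with a mouse monoclonal and Alexa647 secondary, and nuclei with NucBlue. Nuclear localization was imaged by confocal microscopy.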

Active and inactive are the calls of the source. The calls are words filed in the database; no cut-off is given here.

With `O=C(NCCc1ccccc1)c1cn(-c2cccc3ncccc23)nn1`, the Activity in series [1] is 68%.
With `O=C(Nc1ccccc1)c1ccc(-n2cc(C(=O)NCc3cccs3)nn2)cc1`, the inhibition result in series [2], in series [7] and in [11] was “Active” each time. In addition, the Activity result was “Dose-Dependent Effect” in series [3]; 50% in series [4]; “Tde” in [5]; “Dose-Dependent Effect” in series [6]; “Non-Toxic” in series [8]. The results for the inhibition result in series [9] and in [10] were “Tde” and “Dose-Dependent Effect”, respectively.
Regarding `N#Cc1ccc(-n2cc(C(=O)Nc3ccc(Br)cc3)nn2)cc1`, the Activity in series [1] stood at 44%.
